Results: ChEMBL document CHEMBL3734652, “Pyrrolo[3,4-c]pyridine-1,3(2H)-diones: A Novel Antimycobacterial Class Targeting Mycobacterial Respiration” (J Med Chem, 2015)
Values after ≈ are worked out from the molar mass of the structure shown.

Legend:
[1] = tested on: Mycobacterium tuberculosis; test: Antimicrobial activity against Mycobacterium tuberculosis H37RvMA under GAST/Fe medium assessed as growth inhibition after 14 days by alamar blue assay; format: functional; details: 336 h
Summary of the method: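 Broth microdilution in GAST/Fe medium against fully virulent Mtb H37RvMa or its derived strains (cytochrome bd oxidase deletion ΔcydKO; qcrB Ala317Thr point mutant). Plates were incubated 14 days, growth was read by Alamar Blue, and MIC90 was taken as the potency value.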

[2] = Kinetic solubility in FaSSIF at pH 6.5 after 2 hours at 25 degC by shake flask method; format: physicochemical; details: read-out: Kinetic_solubility
[3] = Metabolic stability in human liver microsomes assessed as residual compound at 0.1 uM after 30 mins by LC-MS/MS method in presence or absence of NADPH; format: ADME; details: read-out: Stability
[4] = Metabolic stability in rat liver microsomes assessed as residual compound at 0.1 uM after 30 mins by LC-MS/MS method in presence or absence of NADPH; format: ADME; details: read-out: Stability
[5] = Metabolic stability in mouse liver microsomes assessed as residual compound at 0.1 uM after 30 mins by LC-MS/MS method in presence or absence of NADPH; format: ADME; details: read-out: Stability
Vero = test: Cytotoxicity against African green monkey Vero cells assessed as cell viability by MTT assay; format: cell-based; details: Chlorocebus sabaeus
Summary of the method: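 VERO kidney epithelial cells from African green monkey were exposed to compounds at concentrations up to 100 μM, and IC₅₀ was reported.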

Liver = test: Drug level in BALB/c mouse liver microsomes treated with 7-Amino-2-benzyl-4-methyl-6-(3-methyl-1,2,4-oxadiazol-5-yl)-1H-pyrrolo[3,4-c]pyridine-1,3(2H)-dione at 10 uM after 1 hr by LC-MS analysis; format: ADME
Plasma = test: Drug metabolism in C57/BL6 mouse plasma treated with 7-Amino-2-benzyl-4-methyl-6-(3-methyl-1,2,4-oxadiazol-5-yl)-1H-pyrrolo[3,4-c]pyridine-1,3(2H)-dione by LC-MS analysis; format: ADME, cell-free

Cc1nc(-c2nc(C(F)(F)F)no2)c(N)c2c1C(=O)N(Cc1ccccc1)C2=O
MIC90 [1]: 20 µM (≈ 8.07 µg/mL)
solubility kinetic at 2 h [2]: < 5 µM
remaining at 0.5 h, 0.1 µM [3]: 100%
remaining at 0.5 h, 0.1 µM [4]: 83%
remaining at 0.5 h, 0.1 µM [5]: 20%
IC50 (Vero): > 100 µM

Cc1noc(-c2nc(C)c3c(c2N)C(=O)N(Cc2ccc(S(C)(=O)=O)cc2)C3=O)n1
MIC90 [1]: 0.31 µM (≈ 0.133 µg/mL)
solubility kinetic at 2 h [2]: < 5 µM

Cc1noc(-c2nc(C)c3c(c2N)C(=O)N(Cc2ccc(N4CCCC4=O)cc2)C3=O)n1
MIC90 [1]: > 160 µM
solubility kinetic at 2 h [2]: < 5 µM

Cc1noc(-c2nc(C)c3c(c2N)C(=O)N(CC2CCNCC2)C3=O)n1
MIC90 [1]: > 160 µM
solubility kinetic at 2 h [2]: 160 µM (≈ 57 µg/mL)

COc1ccc(CN2C(=O)c3c(C)nc(-c4nc(C)no4)c(N)c3C2=O)cc1
MIC90 [1]: < 0.156 µM
solubility kinetic at 2 h [2]: < 5 µM

COC(=O)c1nc(C)c2c(c1N)C(=O)N(Cc1ccccc1)C2=O
MIC90 [1]: 0.15 µM (≈ 0.0488 µg/mL)
solubility kinetic at 2 h [2]: 7.4 µM (≈ 2.41 µg/mL)

CCOC(=O)c1ncc2c(c1N)C(=O)N(Cc1ccccc1)C2=O
MIC90 [1]: 20 µM (≈ 6.51 µg/mL)

Cc1noc(-c2nc(C)c3c(c2N)C(=O)N(Cc2ccc(C#N)cc2)C3=O)n1
MIC90 [1]: > 160 µM
solubility kinetic at 2 h [2]: < 5 µM

Cc1noc(-c2nc(C)c3c(c2N)C(=O)N(Cc2ccc(OC(F)(F)F)cc2)C3=O)n1
MIC90 [1]: 0.62 µM (≈ 0.269 µg/mL)
solubility kinetic at 2 h [2]: < 5 µM

Cc1nnc(-c2nc(C)c3c(c2N)C(=O)N(Cc2ccccc2)C3=O)o1
MIC90 [1]: > 160 µM
solubility kinetic at 2 h [2]: < 5 µM
remaining at 0.5 h, 0.1 µM [3]: 63%
remaining at 0.5 h, 0.1 µM [4]: 50%
remaining at 0.5 h, 0.1 µM [5]: 57%
IC50 (Vero): > 100 µM

Cc1noc(-c2nc(C)c3c(c2N)C(=O)N(Cc2ccc(Oc4ccc(F)cc4)cc2)C3=O)n1
MIC90 [1]: < 0.156 µM
solubility kinetic at 2 h [2]: 23.8 µM (≈ 10.9 µg/mL)

Cc1noc(-c2nc(C)c3c(c2N)C(=O)N(Cc2ccc(-n4cccn4)cc2)C3=O)n1
MIC90 [1]: 40 µM (≈ 16.6 µg/mL)
solubility kinetic at 2 h [2]: < 5 µM

Cc1noc(-c2nc(C)c3c(c2N)C(=O)N(Cc2ccc(F)cc2)C3=O)n1
MIC90 [1]: 0.31 µM (≈ 0.114 µg/mL)
solubility kinetic at 2 h [2]: < 5 µM

Cc1noc(-c2nc(C)c3c(c2N)C(=O)N(Cc2ccc(Br)cc2)C3=O)n1
MIC90 [1]: < 0.156 µM
solubility kinetic at 2 h [2]: < 5 µM

CCOC(=O)c1nc(C)c2c(c1N)C(=O)N(c1ccccc1)C2=O
MIC90 [1]: > 160 µM
solubility kinetic at 2 h [2]: 5 µM (≈ 1.63 µg/mL)

Cc1noc(-c2nc(C)c3c(c2N)C(=O)N(Cc2ccc(SC(F)(F)F)cc2)C3=O)n1
MIC90 [1]: 1.2 µM (≈ 0.539 µg/mL)
solubility kinetic at 2 h [2]: < 5 µM

Cc1noc(-c2nc(C)c3c(c2N)C(=O)N(Cc2cccc(C(F)(F)F)c2)C3=O)n1
MIC90 [1]: < 0.156 µM
solubility kinetic at 2 h [2]: < 5 µM

Cc1nc(C(=O)NO)c(N)c2c1C(=O)N(Cc1ccccc1)C2=O
MIC90 [1]: > 160 µM
remaining at 0.5 h, 0.1 µM [3]: 80%
remaining at 0.5 h, 0.1 µM [4]: 46%
remaining at 0.5 h, 0.1 µM [5]: 58%

CNC(=O)c1nc(C)c2c(c1N)C(=O)N(Cc1ccccc1)C2=O
MIC90 [1]: > 160 µM
solubility kinetic at 2 h [2]: 41 µM (≈ 13.3 µg/mL)

Cc1noc(-c2nc(C)c3c(c2N)C(=O)N(Cc2ccc(OC(F)F)cc2)C3=O)n1
MIC90 [1]: < 0.156 µM
solubility kinetic at 2 h [2]: < 5 µM

CCCOC(=O)c1nc(C)c2c(c1N)C(=O)N(Cc1ccccc1)C2=O
MIC90 [1]: < 0.156 µM
solubility kinetic at 2 h [2]: < 5 µM
remaining at 0.5 h, 0.1 µM [3]: 3.4%
remaining at 0.5 h, 0.1 µM [4]: 3.3%
remaining at 0.5 h, 0.1 µM [5]: 8.8%

COc1ccccc1CN1C(=O)c2c(C)nc(-c3nc(C)no3)c(N)c2C1=O
MIC90 [1]: 0.31 µM (≈ 0.118 µg/mL)
solubility kinetic at 2 h [2]: < 5 µM

Cc1nc(C(=O)OC2CC2)c(N)c2c1C(=O)N(Cc1ccccc1)C2=O
MIC90 [1]: 1.25 µM (≈ 0.439 µg/mL)
solubility kinetic at 2 h [2]: 202 µM (≈ 71 µg/mL)
remaining at 0.5 h, 0.1 µM [3]: 61%
remaining at 0.5 h, 0.1 µM [4]: 9.6%
remaining at 0.5 h, 0.1 µM [5]: 36%

Cc1noc(-c2nc(C)c3c(c2N)C(=O)N(Cc2ccccc2Cl)C3=O)n1
MIC90 [1]: 1.25 µM (≈ 0.48 µg/mL)
solubility kinetic at 2 h [2]: < 5 µM

Cc1noc(-c2nc(C)c3c(c2N)C(=O)N(Cc2ccc(-c4ccncc4)cc2)C3=O)n1
MIC90 [1]: 160 µM (≈ 68.2 µg/mL)
solubility kinetic at 2 h [2]: < 5 µM

Cc1noc(-c2nc(C)c3c(c2N)C(=O)N(Cc2ccc(Cl)cc2)C3=O)n1
MIC90 [1]: 0.62 µM (≈ 0.238 µg/mL)
solubility kinetic at 2 h [2]: < 5 µM

Cc1noc(-c2nc(C)c3c(c2N)C(=O)N(Cc2ccc(N(C)C)cc2)C3=O)n1
MIC90 [1]: 20 µM (≈ 7.85 µg/mL)
solubility kinetic at 2 h [2]: 7.4 µM (≈ 2.9 µg/mL)

Cc1noc(-c2nc(C)c3c(c2N)C(=O)N(Cc2ccccc2C(F)(F)F)C3=O)n1
MIC90 [1]: > 160 µM
solubility kinetic at 2 h [2]: < 5 µM

Cc1noc(-c2nc(C)c3c(c2N)C(=O)N(Cc2ccncc2)C3=O)n1
MIC90 [1]: 20 µM (≈ 7.01 µg/mL)
solubility kinetic at 2 h [2]: 26.4 µM (≈ 9.25 µg/mL)

Cc1noc(-c2nc(C)c3c(c2N)C(=O)N(C(C)c2ccccc2)C3=O)n1 (centres undefined)
MIC90 [1]: 1.25 µM (≈ 0.454 µg/mL)
solubility kinetic at 2 h [2]: 10.9 µM (≈ 3.96 µg/mL)

Cc1nc(C#N)c(N)c2c1C(=O)N(Cc1ccccc1)C2=O
MIC90 [1]: > 160 µM
solubility kinetic at 2 h [2]: < 5 µM
remaining at 0.5 h, 0.1 µM [3]: 98%
remaining at 0.5 h, 0.1 µM [4]: 100%
remaining at 0.5 h, 0.1 µM [5]: 99%

Cc1noc(-c2nc(C)c3c(c2N)C(=O)N(CC2CCOCC2)C3=O)n1
MIC90 [1]: 20 µM (≈ 7.15 µg/mL)
solubility kinetic at 2 h [2]: 5.7 µM (≈ 2.04 µg/mL)

Cc1noc(-c2nc(C)c3c(c2N)C(=O)N(Cc2ccccc2F)C3=O)n1
MIC90 [1]: 0.3 µM (≈ 0.11 µg/mL)
solubility kinetic at 2 h [2]: < 5 µM

Cc1noc(-c2nc(C)c3c(c2N)C(=O)N(Cc2ccc(Cl)cn2)C3=O)n1
MIC90 [1]: 2.5 µM (≈ 0.962 µg/mL)
solubility kinetic at 2 h [2]: < 5 µM

COC(=O)c1nc(C)c2c(c1N)C(O)N(Cc1ccccc1)C2=O (centres undefined)
MIC90 [1]: 2.5 µM (≈ 0.818 µg/mL)
solubility kinetic at 2 h [2]: 200 µM (≈ 65.5 µg/mL)
remaining at 0.5 h, 0.1 µM [3]: 55%
remaining at 0.5 h, 0.1 µM [4]: 70%
remaining at 0.5 h, 0.1 µM [5]: 69%
IC50 (Vero): > 100 µM

CCOC(=O)c1nc(C)c2c(c1N)C(=O)N(Cc1ccccc1)C2O (centres undefined)
MIC90 [1]: 0.144 µM (≈ 0.0492 µg/mL)
solubility kinetic at 2 h [2]: 41.5 µM (≈ 14.2 µg/mL)
remaining at 0.5 h, 0.1 µM [3]: 99%
remaining at 0.5 h, 0.1 µM [4]: 81%
remaining at 0.5 h, 0.1 µM [5]: 89%
IC50 (Vero): > 100 µM

Cc1noc(-c2nc(C)c3c(c2N)C(=O)N(Cc2ccc(C(F)(F)F)cc2)C3=O)n1
MIC90 [1]: 20 µM (≈ 8.35 µg/mL)
solubility kinetic at 2 h [2]: < 5 µM

Cc1nc(C(=O)N(C)C)c(N)c2c1C(=O)N(Cc1ccccc1)C2=O
MIC90 [1]: > 160 µM
solubility kinetic at 2 h [2]: 172 µM (≈ 58.2 µg/mL)
remaining at 0.5 h, 0.1 µM [3]: 72%
remaining at 0.5 h, 0.1 µM [4]: 51%
remaining at 0.5 h, 0.1 µM [5]: 47%
IC50 (Vero): > 100 µM

Cc1nc(C(N)=O)c(N)c2c1C(=O)N(Cc1ccccc1)C2=O
MIC90 [1]: > 160 µM
solubility kinetic at 2 h [2]: < 5 µM
Drug metabolism (Liver): metabolite_detected
Drug metabolism (Plasma): metabolite_detected

Cc1noc(-c2nc(C)c3c(c2N)C(=O)N(Cc2ccc(CO)cc2)C3=O)n1
MIC90 [1]: 0.62 µM (≈ 0.235 µg/mL)
solubility kinetic at 2 h [2]: < 5 µM

Cc1nc(C(=O)NC#N)c(N)c2c1C(=O)N(Cc1ccccc1)C2=O
MIC90 [1]: > 160 µM
solubility kinetic at 2 h [2]: 185 µM (≈ 62 µg/mL)
remaining at 0.5 h, 0.1 µM [3]: 99%
remaining at 0.5 h, 0.1 µM [4]: 92%
remaining at 0.5 h, 0.1 µM [5]: 95%
Drug metabolism (Liver): metabolite_detected
Drug metabolism (Plasma): metabolite_detected

Cc1noc(-c2nc(C)c3c(c2N)C(=O)N(Cc2ccc(C(N)=O)cc2)C3=O)n1
MIC90 [1]: > 160 µM
solubility kinetic at 2 h [2]: < 5 µM

Cc1noc(-c2nc(C)c3c(c2N)C(=O)N(Cc2cccc(F)c2)C3=O)n1
MIC90 [1]: < 0.156 µM
solubility kinetic at 2 h [2]: < 5 µM

CO[C@H]1/C=C/O[C@@]2(C)Oc3c(C)c(O)c4c(O)c(c(/C=N/N5CCN(C)CC5)c(O)c4c3C2=O)NC(=O)/C(C)=C\C=C\[C@H](C)[C@H](O)[C@@H](C)[C@@H](O)[C@@H](C)[C@H](OC(C)=O)[C@@H]1C [RIFAMPIN]
MIC90 [1]: 0.009 µM (≈ 0.00741 µg/mL)
